Key:
[1] = species: Rattus norvegicus; assay: Regional uptake of [18F]AFA in thalamus of rat pretreated with compound 7e; n=3; format: functional, organism-based; settings: tested as the 18F-labelled form
[2] = biological target: Sodium-dependent serotonin transporter (Rattus norvegicus) (UniProt P31652); assay: Specific binding in rat hypothalamus at 30 min postinjection in vivo; format: functional, organism-based; settings: tested as the 18F-labelled form
Method in brief: (§1)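 Male Sprague-Dawley rats, n=3 per time point, received about 20 µCi of F-18 radioligand in saline iv by tail vein and were killed at 10–120 min. %ID/g was measured with decay and tail-residual correction. Hypothalamic specific binding = (%ID/g hypothalamus − %ID/g cerebellum)/%ID/g cerebellum; mean ± SD.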

[3] = biological target: Sodium-dependent serotonin transporter (Rattus norvegicus) (UniProt P31652); assay: Specific binding of [18F]AFA in rat frontal cortex after citalopram treatment; n=3; format: functional, tissue-based; settings: tested as the 18F-labelled form
Method in brief: (§2)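 Rats, three per group, were pretreated iv with blocker at 2 mg/kg in saline, or with saline as control, 10–15 min before tail-vein F-18 radioligand (about 20 µCi). Killed at 60 min and regional %ID/g determined. Specific binding = (region activity − cerebellum activity)/cerebellum activity; mean ± SD.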

[4] = biological target: Sodium-dependent serotonin transporter (Rattus norvegicus) (UniProt P31652); assay: Specific binding of [18F]AFA in rat thalamus after citalopram treatment; n=3; format: functional, tissue-based; settings: tested as the 18F-labelled form; method in brief: as §2
[5] = biological target: Sodium-dependent serotonin transporter (Homo sapiens, UniProt P31645); assay: In vitro displacement of [3H]paroxetine from human serotonin transporter expressed in HEK293 cells; format: cell-based
[6] = species: Rattus norvegicus; assay: Regional uptake of [18F]AFA in hypothalamus of rat pretreated with compound 7e; n=3; format: functional, organism-based; settings: tested as the 18F-labelled form
[7] = biological target: Sodium-dependent serotonin transporter (Rattus norvegicus) (UniProt P31652); assay: Specific binding of [18F]-AFA in rat striatum after citalopram treatment; n=3; format: functional, tissue-based; settings: tested as the 18F-labelled form; method in brief: as §2
[8] = biological target: Sodium-dependent serotonin transporter (Rattus norvegicus) (UniProt P31652); assay: Specific binding of [18F]AFA in rat frontal cortex after GBR-12935 treatment; n=3; format: functional, tissue-based; settings: tested as the 18F-labelled form; method in brief: as §2
[9] = species: Rattus norvegicus; assay: Regional uptake of [18F]AFA in hippocampus of rat pretreated with compound citalopram; n=3; format: functional, organism-based; settings: tested as the 18F-labelled form
Method in brief: (§3)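 Male Sprague-Dawley rats, three per group, received blocker (2 mg/kg iv in saline) or saline only (controls) 10–15 min before about 20 µCi of tail-vein F-18 radioligand. Killed 60 min after tracer. Blood and brain regions weighed and gamma-counted. %ID/g was decay- and tail-corrected; mean ± SD.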

[10] = species: Rattus norvegicus; assay: Regional uptake of [18F]AFA in thalamus of rat pretreated with compound citalopram; n=3; format: functional, organism-based; settings: tested as the 18F-labelled form; method in brief: as §3
[11] = species: Rattus norvegicus; assay: Regional uptake of [18F]AFA in cerebellum of rat pretreated with compound 7e; n=3; format: functional, organism-based; settings: tested as the 18F-labelled form
[12] = biological target: Sodium-dependent serotonin transporter (Rattus norvegicus) (UniProt P31652); assay: Specific binding in rat hypothalamus at 60 min postinjection in vivo; format: functional, organism-based; settings: tested as the 18F-labelled form; method in brief: as §1
[13] = biological target: Sodium-dependent serotonin transporter (Rattus norvegicus) (UniProt P31652); assay: Specific binding of [18F]AFA in rat striatum after GBR-12935 treatment; n=3; format: functional, tissue-based; settings: tested as the 18F-labelled form; method in brief: as §2
[14] = biological target: Sodium-dependent serotonin transporter (Rattus norvegicus) (UniProt P31652); assay: Specific binding in rat hypothalamus at 10 min postinjection in vivo; format: functional, organism-based; settings: tested as the 18F-labelled form; method in brief: as §1
[15] = biological target: Sodium-dependent serotonin transporter (Rattus norvegicus) (UniProt P31652); assay: Specific binding of [18F]AFA in rat hypothalamus after citalopram treatment; n=3; format: functional, tissue-based; settings: tested as the 18F-labelled form; method in brief: as §2
[16] = species: Rattus norvegicus; assay: Regional uptake of [18F]-AFA in blood of rat pretreated with compound citalopram; n=3; format: functional, organism-based; settings: tested as the 18F-labelled form; method in brief: as §3
[17] = biological target: Sodium-dependent serotonin transporter (Rattus norvegicus) (UniProt P31652); assay: Specific binding of [18F]AFA in rat hippocampus after GBR-12935 treatment; n=3; format: functional, tissue-based; settings: tested as the 18F-labelled form; method in brief: as §2
[18] = species: Rattus norvegicus; assay: Regional uptake of [18F]AFA in cerebellum of rat pretreated with compound nisoxetine; n=3; format: functional, organism-based; settings: tested as the 18F-labelled form; method in brief: as §3
[19] = species: Rattus norvegicus; assay: Regional uptake of [18F]AFA in striatum of rat pretreated with compound citalopram; n=3; format: functional, organism-based; settings: tested as the 18F-labelled form; method in brief: as §3
[20] = biological target: Sodium-dependent serotonin transporter (Rattus norvegicus) (UniProt P31652); assay: Specific binding of [18F]AFA in rat hippocampus after nisoxetine treatment; n=3; format: functional, tissue-based; settings: tested as the 18F-labelled form; method in brief: as §2
[21] = biological target: Sodium-dependent serotonin transporter (Rattus norvegicus) (UniProt P31652); assay: Specific binding in rat hypothalamus at 120 min postinjection in vivo; format: functional, organism-based; settings: tested as the 18F-labelled form; method in brief: as §1
[22] = species: Rattus norvegicus; assay: Regional uptake of [18F]AFA in hippocampus of rat pretreated with compound nisoxetine; n=3; format: functional, organism-based; settings: tested as the 18F-labelled form; method in brief: as §3
[23] = biological target: Sodium-dependent serotonin transporter (Rattus norvegicus) (UniProt P31652); assay: Specific binding in rat hypothalamus at 90 min postinjection in vivo; format: functional, organism-based; settings: tested as the 18F-labelled form; method in brief: as §1
[24] = species: Rattus norvegicus; assay: Regional uptake of [18F]AFA in blood of rat pretreated with compound 7e; n=3; format: functional, organism-based; settings: tested as the 18F-labelled form
[25] = species: Rattus norvegicus; assay: Regional uptake of [18F]AFA in frontal cortex of rat pretreated with compound citalopram; n=3; format: functional, organism-based; settings: tested as the 18F-labelled form; method in brief: as §3

Sodium-dependent serotonin transporter (Rattus norvegicus), sequence (P31652 whole entry): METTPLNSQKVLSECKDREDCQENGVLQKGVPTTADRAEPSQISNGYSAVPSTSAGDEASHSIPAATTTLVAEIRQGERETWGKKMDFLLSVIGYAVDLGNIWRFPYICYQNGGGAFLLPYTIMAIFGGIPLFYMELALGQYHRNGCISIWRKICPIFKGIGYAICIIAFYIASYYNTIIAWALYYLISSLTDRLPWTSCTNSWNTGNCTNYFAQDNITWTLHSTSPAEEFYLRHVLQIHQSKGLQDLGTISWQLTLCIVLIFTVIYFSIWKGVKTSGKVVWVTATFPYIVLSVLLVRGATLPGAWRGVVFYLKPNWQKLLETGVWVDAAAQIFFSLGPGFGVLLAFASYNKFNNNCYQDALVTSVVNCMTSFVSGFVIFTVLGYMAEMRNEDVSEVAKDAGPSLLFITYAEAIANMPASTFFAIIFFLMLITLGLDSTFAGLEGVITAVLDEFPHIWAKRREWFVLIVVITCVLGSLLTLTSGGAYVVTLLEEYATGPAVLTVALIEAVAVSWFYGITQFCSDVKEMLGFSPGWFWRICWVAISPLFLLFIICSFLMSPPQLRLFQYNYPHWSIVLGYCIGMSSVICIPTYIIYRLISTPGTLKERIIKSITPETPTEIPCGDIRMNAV
Sodium-dependent serotonin transporter, sequence (P31645 whole entry): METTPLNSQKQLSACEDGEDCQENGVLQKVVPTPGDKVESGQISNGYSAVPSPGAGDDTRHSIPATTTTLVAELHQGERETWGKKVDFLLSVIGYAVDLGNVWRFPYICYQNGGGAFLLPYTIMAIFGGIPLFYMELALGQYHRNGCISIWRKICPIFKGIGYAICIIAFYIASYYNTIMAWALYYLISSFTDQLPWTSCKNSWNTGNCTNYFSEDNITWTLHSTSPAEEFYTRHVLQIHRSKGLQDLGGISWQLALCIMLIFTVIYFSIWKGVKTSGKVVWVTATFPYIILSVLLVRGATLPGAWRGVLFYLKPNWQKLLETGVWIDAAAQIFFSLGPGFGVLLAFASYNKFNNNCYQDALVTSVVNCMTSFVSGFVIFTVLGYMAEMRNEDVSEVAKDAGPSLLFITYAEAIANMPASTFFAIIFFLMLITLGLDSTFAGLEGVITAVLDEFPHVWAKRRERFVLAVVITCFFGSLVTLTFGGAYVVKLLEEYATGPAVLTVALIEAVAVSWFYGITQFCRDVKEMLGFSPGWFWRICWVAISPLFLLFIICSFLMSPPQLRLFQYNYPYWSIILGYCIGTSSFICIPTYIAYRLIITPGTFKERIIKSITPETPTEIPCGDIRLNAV

Specific binding [2]: 2.22 %ID/g | Specific binding [3]: 0.31 %ID/g | Specific binding [4]: 0.89 %ID/g | Ki [5]: 1.83 nM | Specific binding [7]: 0.5 %ID/g | Specific binding [8]: 1.98 %ID/g | Specific binding [12]: 3.35 %ID/g | Specific binding [13]: 2.62 %ID/g | Specific binding [14]: 0.96 %ID/g | Specific binding [15]: 1 %ID/g | Specific binding [17]: 2.18 %ID/g | Specific binding [20]: 1.63 %ID/g | Specific binding (dimensionless ratio) [21]: 4.5 | Specific binding (dimensionless ratio) [23]: 4.36
Structure (SMILES): CN(C)Cc1ccccc1Sc1ccc(CCF)cc1N
Uptake [1]: 0.14 %ID/g | Uptake [6]: 0.15 %ID/g | Uptake [9]: 0.09 %ID/g | Uptake [10]: 0.11 %ID/g | Uptake [11]: 0.07 %ID/g | Uptake [16]: 0.08 %ID/g | Uptake [18]: 0.07 %ID/g | Uptake [19]: 0.09 %ID/g | Uptake [22]: 0.17 %ID/g | Uptake [24]: 0.06 %ID/g | Uptake [25]: 0.08 %ID/g
